# High-throughput results: PubChem BioAssay, Johns Hopkins Ion Channel Center
# A selection: hits, their analogues and other compounds. The true share with any hit is near 3.5%.
# RGS4 pot: RGS4 potentiation or activation; HEK293 M3R/inducible RGS4, carbachol calcium flux Fluo4; active compounds read low; B-score at 10 µM; 310,000 tested, 0.92% active;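 active = B-score of the integrated calcium signal more than 4 SD below the library mean, with starting fluorescence not abnormally high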;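 note: negative B-score means reduced calcium response which marks RGS4 activation or potentiation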
#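 System: HEK293 FlpIn-TREx cells, stable M3R, doxycycline-inducible RGS4. Timing: overnight RGS4 induction, 30 min dye load 37 °C, 20 min compound RT. Also added: carbachol, ECmax concentration. Measured by: Fluo4 fluorescence kinetic imaging of calcium. Evaluation: integrated calcium ratio converted to B score.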
# MrgX1 PAM: human MrgX1 positive allosteric modulation, primary screen; Q96LB2; MrgX1-HEK293, Fluo-4 calcium flux, FDSS; active compounds read high; B-score at 10 µM; 310,000 tested, 0.63% active; AID 588675;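 active = plate-corrected calcium response at least 3 library SD above typical, normal starting fluorescence, not activating the receptor alone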;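 note: compound read alongside a low EC10 to EC30 dose of BAM8-22 agonist; peak minus trough fluorescence over baseline measured at the second addition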
# Target sequence (Q96LB2 whole entry, looked up): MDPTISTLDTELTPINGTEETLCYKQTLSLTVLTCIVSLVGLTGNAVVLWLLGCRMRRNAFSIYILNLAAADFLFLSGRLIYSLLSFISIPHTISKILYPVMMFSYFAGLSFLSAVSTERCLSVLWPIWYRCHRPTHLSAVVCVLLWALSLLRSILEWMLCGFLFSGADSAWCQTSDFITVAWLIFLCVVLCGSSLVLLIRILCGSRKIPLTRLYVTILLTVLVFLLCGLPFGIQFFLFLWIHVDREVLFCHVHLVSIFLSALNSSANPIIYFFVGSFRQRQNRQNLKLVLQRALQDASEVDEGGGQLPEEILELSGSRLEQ
# RGS4 block: human RGS4 inhibition | P49798 | HEK293 M3R/RGS4 inducible, Fluo-4 calcium flux; active compounds read high; triggered by carbachol at its EC20 | 310,000 tested, 0.45% active | B-score at 10 µM | AID 463165;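 active = B-score, a plate-corrected calcium signal, over three deviations above library mean, with baseline fluorescence within five deviations of library mean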;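 note: RGS4 expression induced by doxycycline in cells with stable M3 receptor; B-score is computed from the integrated fluorescence ratio over baseline after carbachol; higher B-score means a larger calcium signal and so more RGS4 inhibition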
# Target sequence (P49798 whole entry, looked up): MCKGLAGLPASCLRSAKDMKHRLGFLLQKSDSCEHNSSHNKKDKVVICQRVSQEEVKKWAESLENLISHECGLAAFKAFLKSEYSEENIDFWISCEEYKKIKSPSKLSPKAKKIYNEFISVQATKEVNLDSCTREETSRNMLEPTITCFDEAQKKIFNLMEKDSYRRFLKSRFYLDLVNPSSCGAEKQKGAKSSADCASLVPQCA
# MrgX1 antag: human MrgX1 receptor antagonism, primary screen. MRGX1-HEK293 calcium flux, Fluo-4, BAM8-22 antagonism; active compounds read low. 310,000 tested, 1.3% active. B-score at 10 µM. Q96LB2;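 active = calcium-response B-score plate-corrected more than 3 library SD below zero, starting fluorescence within 5 deviations, no agonist response on first addition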;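 note: peak minus trough fluorescence over baseline after final BAM8-22 challenge near maximal dose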
# MrgX1 agonist: activates human MrgX1 receptor signaling; MrgX1-HEK293 cells, Fluo-4 calcium fluorescence, agonist mode; active compounds read high; B-score at 10 µM; Q96LB2; AID 588627; 310,000 tested, 0.44% active;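 active = calcium response B-score plate-corrected fluorescence ratio at least 3 library SD, with starting fluorescence B-score inside 5 SD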
#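 Assay system: stable human MrgX1 HEK293 cell line. Quantity: 15,000 cells per well. Schedule: cells plated overnight, dye loaded 0.5 h 37 °C, 0.5 h room temperature. Detection: Fluo-4 NW calcium-flux fluorescence, kinetic read. Read-out basis: peak-minus-minimum fluorescence over baseline, converted to B scores. Control set: positive and negative control wells on each plate.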
# RGS4 inh valid: RGS4 inhibitor validation | calcium response, % at 10 µM | HEK293 M3R/RGS4, carbachol calcium Fluo-4 fluorescence; carbachol added at its EC20; 0 = buffer wells, 100 = carbachol control | 1,700 tested, 65% active | shares compounds with RGS4 block;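 active = duplicate-averaged calcium response above the buffer-only control mean plus 5 SD of those controls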;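 note: integrated fluorescence ratio F max minus min over baseline F0; higher response in RGS4-induced cells means RGS4 inhibition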
# RGS4 uninduced: non-induced cell nonspecific activity of RGS4 inhibitors. shares compounds with RGS4 block. HEK293 M3R non-induced, carbachol calcium Fluo-4; submaximal (EC20) carbachol stimulus; buffer wells 0%, carbachol control wells 100%. activity (percent), % at 10 µM. 1,900 tested, 20% active. AID 493000; call rule not given here;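 note: RGS4 induction absent so cells express M3R without RGS4; higher means more calcium signal and flags a non-specific hit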
# M3R basal Ca ctr: second RGS4 inhibitor counter-screen in uninduced cells lacking carbachol | shares compounds with RGS4 block | HEK293 M3R/RGS4 non-induced, Fluo-4 calcium, no carbachol; normalised: buffer wells 0%, carbachol wells 100% | calcium response (agonist-mode artifact), % at 10 µM | 1,900 tested, 22% active | AID 493001;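 active = duplicate-averaged calcium rise in uninduced cells above buffer wells' mean plus 5 SD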
# * = called active by the depositor; i = inactive; nt = no result given.
SMILES,RGS4 pot,MrgX1 PAM,RGS4 block,MrgX1 antag,MrgX1 agonist,RGS4 inh valid,RGS4 uninduced,M3R basal Ca ctr
N#C/C(=C/c1ccc(O)cc1)C(=O)NCc1ccc(Cl)cc1,i,i,i,i,i,i,i,i
Cc1cc(C)c2nc(NNC(=O)c3ccc(S(=O)(=O)N4CC(C)CC(C)C4)cc3)sc2c1 (centres undefined),i,i,i,i,i,nt,i,i
Cc1ccc2cc(CN(C(=O)c3ccco3)c3ccccc3)c(=O)[nH]c2c1,i,i,5.37*,i,i,i,i,i
O=C1NN(c2cccc(Br)c2)C(=O)/C1=C\c1ccccc1,i,i,18.3*,i,i,16.5%*,32.0%*,14.0%*
CCNC(=O)COC(=O)/C=C/c1ccccc1[N+](=O)[O-],i,i,i,i,i,nt,nt,nt
O=C(Nc1nc(-c2cccc([N+](=O)[O-])c2)cs1)C(c1ccccc1)c1ccccc1,i,i,i,i,i,nt,nt,nt
Cc1onc(-c2ccccc2)c1NC(=O)N(CCC#N)Cc1cccs1,i,i,i,i,i,i,i,i
COC(=O)Cc1[nH]nc2c1C1(C(=O)N(Cc3ccc(Cl)cc3)c3ccccc31)C(C#N)=C(N)O2 (centres undefined),i,i,5.11*,i,i,6.5%*,i,i
Cc1ccc([N+](=O)[O-])cc1N(CC(=O)Nc1ccc(S(=O)(=O)Nc2cccc(C(F)(F)F)c2)cc1)S(C)(=O)=O,i,i,7.24*,i,i,22.0%*,i,i
CC(C)(C)OC(=O)NNC(=O)NC12CC3CC(CC(C3)C1)C2,i,i,i,i,i,nt,nt,nt
COC(=O)c1ccc(OC)c(NS(=O)(=O)c2ccc(-n3cnnn3)cc2)c1,i,i,i,i,i,nt,nt,nt
CCCOc1ccc(-c2c(C(=O)N/N=C/c3ccc(C)cc3)nnn2-c2nonc2N)cc1,i,i,i,i,i,nt,39.0%*,i
Cc1ccc(Nc2nc(N)c3ccccc3n2)cc1C,i,i,i,i,i,i,i,i
COc1ccccc1NC(=O)c1cc2ccc(O)cc2o/c1=N\O,i,i,i,i,i,i,i,i
CCOC(=O)c1ccc(N2C(=O)c3n[nH]c(-c4ccco4)c3C2c2cccc([N+](=O)[O-])c2)cc1 (centres undefined),i,i,6.65*,i,i,i,i,i
CC1=NN(Cc2ccccc2)C(=O)C1C(c1ccncc1)C(C#N)C#N (centres undefined),i,i,4.82*,i,i,7.5%*,i,i
CCCCCc1cc(=O)oc2c(C(CCN3CCCCC3)c3ccc(OC)cc3)c(OC)cc(OC)c12 (centres undefined),i,i,i,i,i,nt,nt,nt
CSc1nc(N(C)CCO)c2sc3nc(-c4ccco4)c4c(c3c2n1)CCC4,i,i,4.9*,i,i,i,i,10.5%*
Cc1[nH]c(=O)[nH]c(=O)c1/C=N\NC(=O)CCc1ccc(OC(C)C)cc1,i,i,i,i,i,nt,nt,nt
O=C(CCc1ccccc1)NNC(=O)c1ccc(Cl)cc1,i,i,i,i,i,nt,nt,nt
Cc1nnc(N/N=C/c2ccc(-c3ccc(Br)cc3)o2)n1N,i,i,i,i,i,nt,nt,nt
CCOC(=O)C1CCN(Cc2nc3ccccc3c(=O)n2-c2ccc(F)cc2)CC1,i,i,5.4*,i,i,i,i,i
CSc1n[nH]c2nc3c(c(=O)n12)C1(CCCCC1)Cc1ccccc1-3,i,i,4.67*,i,i,12.5%*,i,i
O=[N+]([O-])c1ccccc1-c1cc(-c2ccccc2O)n[nH]1,i,i,i,i,i,i,i,i
COc1ccc(C(=O)NCCSCc2cccc(Cl)c2)cc1OC,i,i,i,i,i,nt,nt,nt
SMILES,RGS4 pot,MrgX1 PAM,RGS4 block,MrgX1 antag,MrgX1 agonist,RGS4 inh valid,RGS4 uninduced,M3R basal Ca ctr
Cc1ccc(OCC(=O)N/N=C/c2cn(C)c3ccccc23)cc1,i,i,i,i,i,nt,i,i
CCOc1ccc(-c2csc(NC(=O)c3ccco3)n2)cc1,i,i,4.98*,i,i,5.0%*,i,i
CC12CCC(C(=O)N(Cc3ccccc3)Cc3ccccc3)(OC1=O)C2(C)C (centres undefined),i,i,i,i,i,nt,nt,nt
Cc1ccc(N(CC(=O)N=Nc2c(O)[nH]c3ccccc23)S(C)(=O)=O)c(C)c1,i,i,i,i,i,i,i,i
CCOC(=O)[C@@H]1[C@H]2COc3ccccc3[C@@H]2N2C(=O)N(c3ccccc3)C(=O)[C@@]12C,i,i,i,i,i,i,i,i
O=C(Cc1cccs1)N1CCC(c2nc3c(nnn3Cc3ccc(F)cc3)c(=O)[nH]2)CC1,i,i,i,i,i,i,i,i
O=c1cc(-c2ccccc2Cl)oc2c([N+](=O)[O-])c(O)cc(O)c12,i,i,10.2*,i,i,32.5%*,52.0%*,i
COc1ccnc(CN(C)C(=O)C2CCC(=O)N(Cc3cccc(C(F)(F)F)c3)C2)c1 (centres undefined),i,i,i,i,i,nt,nt,nt
COc1cc(-c2cc(C(=O)Nc3c(Cl)cc(Cl)cc3Cl)c3ccccc3n2)cc(OC)c1OC,i,i,i,i,i,nt,nt,nt
COc1cccc(N/C(SCc2ccccc2C)=C(/C#N)C(=O)NCc2cccs2)c1,i,i,i,i,i,nt,nt,nt
O=C(N/C(=C/c1cccc(Br)c1)c1nc(=S)[nH][nH]1)c1ccccc1,i,i,7.21*,i,i,45.0%*,i,96.5%*
Cc1c(CCOC(=O)C23CC4CC(CC(C)(C4)C2)C3)sc[n+]1CC(=O)c1ccccc1,i,i,i,i,i,nt,nt,nt
CC(=O)Nc1ccc(NC(=O)CC2Nc3cccc4cccc(c34)NC2=O)cc1 (centres undefined),i,i,i,i,i,i,i,i
CCCCC1=CC2=C(c3ccco3)C(=O)C(C)(OC(=O)c3ccc(OC)cc3)C(=O)C2=CN1CCCCO (centres undefined),i,i,i,i,i,i,i,i
COc1c(/C=C2\SC(=Nc3ccccc3Cl)NC2=O)cccc1[N+](=O)[O-],i,i,8.51*,i,i,33.5%*,69.5%*,i
c1ccc2c(c1)CSc1ccccc1N2,i,i,i,i,i,nt,nt,nt
